Hsp70 activator = Hsp70 transcriptional activators, primary screen, cell-based, HeLa, Hsp70 promoter luciferase, luminescence, 10 µM; HeLa Hsp70 promoter luciferase reporter; scaled: vehicle 0, proteasome-inhibitor control 100%; activation, % at 10 µM; actives 0.04% (n = 200,000);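 active means activation above the mean across all tested compounds plus 3 SD, cutoff set per campaign, cut at about 5.5% in these data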;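 further: 100% = MG132 at 30 µM as the positive control and 0% = DMSO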
Pf gamet viab = late stage P. falciparum gametocyte viability inhibitors, primary screen, ATP luminescence, HTS. AID 743093, 2013. actives 0.065% (n = 150,000). P. falciparum stage V gametocytes, 24 h. inhibition, % at 10.9 µM;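 active means inhibition above the mean plus 3 SD of compounds within the control limits, set per campaign, cut at about 38% in these data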;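 further: 0% = DMSO wells and 100% = medium only without gametocytes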
Wee1 degr inh = Wee1 degradation inhibitors, primary screen, cell-based, HeLa, Wee1K328M-luciferase, luminescence. HeLa Luc-Wee1K328M stability; 100% = proteasome inhibitor MG132 effect. reporter increase, % at 5 µM. actives 1.2% (n = 220,000). Wee1-like protein kinase (Homo sapiens), P30291. AID 1321, 2008;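 active means activation above the mean of all tested compounds plus 3 SD, set per screening run, cut at about 8.8% in these data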;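 further: cells exposed to compound for 20 h before luminescence read; 0% = DMSO alone and 100% = MG132 at 30 µM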
MDM2 E3 inh = MDM2-luciferase reporter signal enhancers, primary screen, MDM2 E3 ligase inhibitor project, cell-based, luminescence, 1536-well. E3 ubiquitin-protein ligase Mdm2 (Homo sapiens), Q00987. cell-based MDM2 ubiquitination luciferase reporter, 2 h; 0 = plate control, 100 = twice control, blank-subtracted. signal enhancement, % at 5 µM. actives 0.11% (n = 210,000);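 active means signal enhancement of 30% or more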;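 further: luminescence tracks abundance of the self-degrading MDM2-luciferase fusion protein; higher signal means inhibition of MDM2 E3 ligase activity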
Target sequence (Q00987 whole entry, looked up, the tested form may be a part): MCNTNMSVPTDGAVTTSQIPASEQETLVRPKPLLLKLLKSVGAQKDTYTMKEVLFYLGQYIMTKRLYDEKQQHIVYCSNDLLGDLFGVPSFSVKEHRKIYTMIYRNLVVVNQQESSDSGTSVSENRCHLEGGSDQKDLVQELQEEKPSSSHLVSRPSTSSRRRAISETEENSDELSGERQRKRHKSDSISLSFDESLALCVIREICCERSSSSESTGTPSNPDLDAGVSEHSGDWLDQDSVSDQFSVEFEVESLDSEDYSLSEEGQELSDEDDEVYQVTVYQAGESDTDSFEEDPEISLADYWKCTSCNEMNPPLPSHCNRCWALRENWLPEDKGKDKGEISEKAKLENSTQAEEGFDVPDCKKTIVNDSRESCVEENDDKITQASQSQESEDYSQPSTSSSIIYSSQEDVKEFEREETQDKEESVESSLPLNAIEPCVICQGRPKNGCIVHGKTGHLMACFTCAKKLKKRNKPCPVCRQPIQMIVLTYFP
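Material: stable MDM2–luciferase fusion reporter cells / Quantity: 2000 cells/well / Dosing: single 5 µM compound dose, 0.2% final DMSO / Buffer or medium: DMEM / Schedule: 4 h cell settling then 2 h compound exposure, 37 °C / Detection: luminescence with SteadyLite reagent, 15 min at room temperature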
* marks the source's active call; other numbers are inactive results; . = not tested or not shown. An excerpt weighted towards active compounds, which were near 1.3% of everything screened.

SMILES	Hsp70 activator	Pf gamet viab	Wee1 degr inh	MDM2 E3 inh
c1cncc(C2CCCCN2)c1 (configuration not stated)	.	.	-2	3
O=c1[nH]c(=O)n(Cc2ccc(F)cc2)c(O)c1C=NCC1CCCO1 (configuration not stated)	0	-6	8.9*	-9
CN=C(SCc1ccccc1)c1c(O)n(C)c(=O)n(C)c1=O	0	.	9.3*	.
COc1cc2c(cc1/C=C/[N+](=O)[O-])OCO2	3	.	11*	-89
O=C1NC(=O)C(CCc2ccncc2)(Cc2ccc(OCc3ccccc3)cc2)C(=O)N1	.	-18	8.8*	-19
C1=C(CCNCc2ccccc2)CCCC1	0	-13	9.3*	-26
C=C1C(=O)O[C@@H]2C[C@@H](C)[C@@H]3C=CC(=O)[C@@]3(C)[C@@H](OC(=O)CC(=O)O[C@H]3[C@@H]4C(=C)C(=O)O[C@@H]4C[C@@H](C)[C@@H]4C=CC(=O)[C@]43C)[C@H]12	.	.	.	-12
O=c1[nH]c(=O)n(C2CCCCC2)c(O)c1C1NCCc2ccccc21 (configuration not stated)	0	-43	4	-3
CCOC(=O)c1c(C)n(CCN2CCN(C)CC2)c2ccc(OC)cc12	0	.	-1	-17
Cc1ccc(-c2nc3ccccc3c(=O)n2-c2cccnc2)cc1	0	.	-2	34*
C=C1C(=O)O[C@@H]2C[C@@H](C)[C@@H]3C4OC4C(=O)[C@@]3(C)[C@@H](O)[C@H]12 (some centres not stated)	.	.	.	31*
C=CCn1c(O)c(C(C)=NC2CCN(Cc3ccccc3)CC2)c(=O)[nH]c1=O	.	7	11*	.
CSc1ccc(CNC2CN3CCC2CC3)cc1 (configuration not stated)	0	3	-1	-23
Nc1ccc(Br)cc1C(=O)c1ccccc1	0	-1	1	-24
O=C(NC(C(Cl)Cl)N1CCOCC1)c1ccccc1 (configuration not stated)	0	15	1	-10
Clc1ccccc1CNC1CN2CCC1CC2 (configuration not stated)	0	.	11*	1
C=CCN1C(=O)NC(=O)/C(=C/C=C/c2ccccc2)C1=O	0	-19	3	17
O=C1NC(=O)N(CCc2ccc(F)cc2)C(=O)/C1=C\C=C\c1ccccc1	0	-23	-3	50*
N#CC12CNCC1CN=N2 (configuration not stated)	.	.	-2	-1
O=C(C1CC(c2ccc(Cl)c(Cl)c2)=NO1)N1CCC2(CC1)OCCO2 (configuration not stated)	0	.	9.8*	3
NC1CCCCC1N=Cc1c(O)n(Cc2ccc(F)cc2)c(=O)[nH]c1=O (configuration not stated)	0	.	1	-19
COc1ccc2nc(NC3=NCCN3)sc2c1	0	12	2	-14
CC(C)OP(=O)(Oc1ccc(C(O)C(Cl)(Cl)Cl)cc1)OC(C)C (configuration not stated)	.	-1	-2	-8
O=C1NC(=O)C(=Cc2ccc3c(c2)OCO3)C(=O)N1	0	10	9.1*	-1
Cc1cc(C)cc(N2C(=O)NC(=O)/C(=C/c3cccn3-c3ccc(Cl)cc3)C2=O)c1	0	.	0	.
SMILES	Hsp70 activator	Pf gamet viab	Wee1 degr inh	MDM2 E3 inh
c1cncc(C2Nc3cccc4cccc(c34)N2)c1	.	.	11*	.
Cc1cccc(N2C(=O)NC(=O)/C(=C\c3cccn3-c3ccc(Cl)cc3)C2=O)c1	0	.	1	40*
CC[n+]1c(SC)ccc2cc(OC)ccc21	0	.	6	2
CCOC(=O)c1c(C)n(CCOC)c2ccc(O)cc12	0	.	9.0*	-2
CNC(=O)OCc1n(C)cc[n+]1C	0	9	1	8
C=C1C(=O)O[C@H]2C[C@@H](C)[C@@H]3C=CC(=O)[C@@]3(C)C[C@H]12	.	9	.	35*
Cc1ccc(N)c(C(=O)c2ccc(Br)cc2)c1	0	-3	9.9*	-6
CCCC(=O)OCC[N+](C)(C)C	0	.	9.4*	.
NC1=Nc2ccccc2Oc2ccccc21	-1	.	10*	-13

Source: PubChem BioAssay (several laboratories)
